ChEMBL document CHEMBL1649370, “Penetratin analogues acting as antifungal agents” (2011)

Columns and labels:
Assay type in all cases: functional
Candida albicans [1] = experiment: Antifungal activity against Candida albicans ATCC 10231 assessed as inhibition of fungal growth at 200 uM after 24 hrs by microplate analysis; conditions: ATCC 10231, 24 h
How it was run: (§1)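 Broth microdilution in RPMI-1640. Peptide DMSO stocks were diluted to final concentrations of 200–3.125, with DMSO ≤2%. Inoculum was 1–5×10³ CFU/mL from Sabouraud-chloramphenicol agar cultures (24 h, 35 °C). Plates were held in a moist, dark chamber at 35 °C: 24 h for C. albicans, 48 h for C. neoformans.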

Cryptococcus neoformans [2] = experiment: Antifungal activity against Cryptococcus neoformans ATCC 32264 assessed as inhibition of fungal growth at 6.25 uM after 48 hrs by microplate analysis; conditions: ATCC 32264, 48 h; how it was run: as §1
Cryptococcus neoformans [3] = experiment: Antifungal activity against Cryptococcus neoformans ATCC 32264 assessed as inhibition of fungal growth at 12.5 uM after 48 hrs by microplate analysis; conditions: ATCC 32264, 48 h; how it was run: as §1
Cryptococcus neoformans [4] = experiment: Antifungal activity against Cryptococcus neoformans ATCC 32264 assessed as inhibition of fungal growth at 100 uM after 48 hrs by microplate analysis; conditions: ATCC 32264, 48 h; how it was run: as §1
Candida albicans [5] = experiment: Antifungal activity against Candida albicans ATCC 10231 assessed as inhibition of fungal growth at 6.25 uM after 24 hrs by microplate analysis; conditions: ATCC 10231, 24 h; how it was run: as §1
Cryptococcus neoformans [6] = experiment: Antifungal activity against Cryptococcus neoformans ATCC 32264 assessed as inhibition of fungal growth at 50 uM after 48 hrs by microplate analysis; conditions: ATCC 32264, 48 h; how it was run: as §1
Cryptococcus neoformans [7] = experiment: Antifungal activity against Cryptococcus neoformans ATCC 32264 assessed as inhibition of fungal growth at 25 uM after 48 hrs by microplate analysis; conditions: ATCC 32264, 48 h; how it was run: as §1
Candida albicans [8] = experiment: Antifungal activity against Candida albicans ATCC 10231 assessed as inhibition of fungal growth at 12.5 uM after 24 hrs by microplate analysis; conditions: ATCC 10231, 24 h; how it was run: as §1
Candida albicans [9] = experiment: Antifungal activity against Candida albicans ATCC 10231 assessed as inhibition of fungal growth at 25 uM after 24 hrs by microplate analysis; conditions: ATCC 10231, 24 h; how it was run: as §1
Candida albicans [10] = experiment: Antifungal activity against Candida albicans ATCC 10231 assessed as inhibition of fungal growth at 100 uM after 24 hrs by microplate analysis; conditions: ATCC 10231, 24 h; how it was run: as §1
Candida albicans [11] = experiment: Antifungal activity against Candida albicans ATCC 10231 assessed as inhibition of fungal growth at 50 uM after 24 hrs by microplate analysis; conditions: ATCC 10231, 24 h; how it was run: as §1
Cryptococcus neoformans [12] = experiment: Antifungal activity against Cryptococcus neoformans ATCC 32264 assessed as inhibition of fungal growth at 200 uM after 48 hrs by microplate analysis; conditions: ATCC 32264, 48 h; how it was run: as §1

Row | Compound | inhibition at 200 µM (Candida albicans [1]) [%] | inhibition at 6.25 µM (Cryptococcus neoformans [2]) [%] | inhibition at 12.5 µM (Cryptococcus neoformans [3]) [%] | inhibition at 100 µM (Cryptococcus neoformans [4]) [%] | inhibition at 6.25 µM (Candida albicans [5]) [%] | inhibition at 50 µM (Cryptococcus neoformans [6]) [%] | inhibition at 25 µM (Cryptococcus neoformans [7]) [%] | inhibition at 12.5 µM (Candida albicans [8]) [%] | inhibition at 25 µM (Candida albicans [9]) [%] | inhibition at 100 µM (Candida albicans [10]) [%] | inhibition at 50 µM (Candida albicans [11]) [%] | inhibition at 200 µM (Cryptococcus neoformans [12]) [%]
1 | CC[C@H](C)[C@H](NC(=O)[C@H](CCCCN)NC(=O)[C@@H](NC(=O)[C@H](CCC(N)=O)NC(=O)[C@H](CCCNC(=N)N)NC(=O)[C@H](Cc1c[nH]c2ccccc12)NC(=O)[C@H](CCCNC(=N)N)NC(=O)[C@H](Cc1ccccc1)NC(=O)[C@@H](N)Cc1cnc[nH]1)[C@@H](C)CC)C(=O)N[C@@H](Cc1c[nH]c2ccccc12)C(=O)N[C@@H](Cc1ccccc1)C(=O)N[C@@H](CCC(N)=O)C(=O)N[C@@H](CC(N)=O)C(=O)N[C@@H](CCCNC(=N)N)C(=O)N[C@@H](CCCNC(=N)N)C(=O)N[C@@H](CC[S+](C)[O-])C(=O)N[C@@H](CCCCN)C(=O)N[C@@H](Cc1c[nH]c2ccccc12)C(=O)N[C@@H](CCCCN)C(=O)N[C@@H](CCCCN)C(N)=O (some centres undefined) | 100 | 95.1 | 99.3 | 100 | 2.9 | 100 | 100 | 3.95 | 5.96 | 100 | 93.7 | 100
2 | N=C(N)NCCC[C@H](NC(=O)CNC(=O)[C@@H](N)Cc1ccc(O)cc1)C(=O)N[C@@H](CCCCN)C(=O)N[C@@H](CCCCN)C(=O)N[C@@H](CCCNC(=N)N)C(=O)N[C@@H](CCCNC(=N)N)C(=O)N[C@@H](CCC(N)=O)C(=O)N[C@@H](CCCNC(=N)N)C(=O)N[C@@H](CCCNC(=N)N)C(=O)N[C@@H](CCCNC(=N)N)C(=O)N[C@@H](CS)C(N)=O | 99.1 | 0 | 0 | 100 | 4.97 | 61.3 | 1.75 | 6.12 | 6.71 | 99.1 | 6.75 | 100
3 | C[C@@H]1[C@H](O)[C@@H](C)/C=C/C=C/C=C/C=C/C=C/C=C/C=C/[C@H](O[C@@H]2O[C@H](C)[C@@H](O)[C@H](N)[C@@H]2O)C[C@@H]2O[C@](O)(C[C@@H](O)C[C@@H](O)[C@H](O)CC[C@@H](O)C[C@@H](O)CC(=O)O[C@H]1C)C[C@H](O)[C@H]2C(=O)O [AMPHOTERICIN B] | 100 | 100 | 100 | 100 | 100 | 100 | 100 | 100 | 100 | 100 | 100 | 100
4 | CC(=O)N1CCN(c2ccc(OCC3COC(Cn4ccnc4)(c4ccc(Cl)cc4Cl)O3)cc2)CC1 (centres undefined) [KETOCONAZOLE] | 100 | 100 | 100 | 100 | 100 | 100 | 100 | 100 | 100 | 100 | 100 | 100
5 | H-KQIKIWFQNKKMKWKK-NH2 [KQIKIWFQNKKMKWKK-NH2] | 100 | 64.5 | 72 | 100 | 3.24 | 100 | 98.5 | 5.97 | 8.41 | 100 | 100 | 100
6 | H-RQIRIWFQNRRMRWRR-NH2 | 100 | 43.3 | 77.5 | 100 | 3.71 | 100 | 81.7 | 4.38 | 6.16 | 100 | 98.9 | 100
7 | H-RWWKWWWWWRRWKWKK-NH2 | 100 | 22.6 | 31.5 | 90 | 8.72 | 77.5 | 44.2 | 14.8 | 30.9 | 99.1 | 95.8 | 100
